Source: ChEMBL document CHEMBL2380292, “Discovery of SAR184841, a potent and long-lasting inhibitor of 11β-hydroxysteroid dehydrogenase type 1, active in a physiopathological animal model of T2D” (Bioorg Med Chem Lett, 2013)
pIC50: −log10 of the molar value.

Columns and labels:
Mus musculus [1] = experiment: Antidiabetic activity in diet induced obese C57Bl/6J mouse assessed as plasma insulin level at 3 mg/kg, po qd administered for 4 weeks (reference value: 3.6 +/- 0.2 ng/mL); format: functional
Mus musculus [2] = experiment: Antidiabetic activity in diet induced obese C57Bl/6J mouse assessed as plasma insulin level at 1 mg/kg, po qd administered for 4 weeks (reference value: 3.6 +/- 0.2 ng/mL); format: functional
[3] = Oral bioavailability in rat at 10 mg/kg; format: ADME, organism-based; settings: in vivo
Mus musculus [4] = experiment: Inhibition of 11beta-HSD1 in mouse liver at 3 mg/kg, po after 7 hrs; format: functional
Outline: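 Pharmacodynamic study in mice: single oral 3 mg/kg dose, with liver and fat 11β-HSD1 activity followed over 24 h post-dosing.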

[5] = AUC (0 to infinity) in rat plasma at 10 mg/kg, po; format: ADME, organism-based; set-up: time infinity, dose 10 mg/kg, route oral
[6] = Solubility of the compound in aqueous buffer up to pH 4.5; format: physicochemical
Cytochrome P450 3A4 = Cytochrome P450 3A4 (Homo sapiens, UniProt P08684); experiment: Inhibition of CYP3A4 (unknown origin); format: ADME
Cytochrome P450 3A4, sequence (P08684 whole entry): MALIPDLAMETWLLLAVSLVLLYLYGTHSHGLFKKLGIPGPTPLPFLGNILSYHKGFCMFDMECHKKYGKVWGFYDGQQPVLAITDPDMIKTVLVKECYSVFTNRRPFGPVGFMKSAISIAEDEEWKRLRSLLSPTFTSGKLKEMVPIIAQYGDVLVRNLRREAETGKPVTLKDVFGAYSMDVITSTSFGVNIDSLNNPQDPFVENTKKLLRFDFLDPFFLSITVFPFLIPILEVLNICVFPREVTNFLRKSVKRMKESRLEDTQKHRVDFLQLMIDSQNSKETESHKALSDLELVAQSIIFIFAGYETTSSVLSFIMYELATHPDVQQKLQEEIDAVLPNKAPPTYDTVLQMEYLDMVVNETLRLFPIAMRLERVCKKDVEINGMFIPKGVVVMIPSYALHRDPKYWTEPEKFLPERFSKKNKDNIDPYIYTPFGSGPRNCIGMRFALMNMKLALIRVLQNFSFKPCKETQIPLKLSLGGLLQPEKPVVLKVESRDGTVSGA

[7] = target: 11-beta-hydroxysteroid dehydrogenase 1 (Mus musculus, UniProt P50172); experiment: Inhibition of mouse recombinant 11beta-HSD1 by scintillation proximity assay
11-beta-hydroxysteroid dehydrogenase 1, sequence (P50172 whole entry): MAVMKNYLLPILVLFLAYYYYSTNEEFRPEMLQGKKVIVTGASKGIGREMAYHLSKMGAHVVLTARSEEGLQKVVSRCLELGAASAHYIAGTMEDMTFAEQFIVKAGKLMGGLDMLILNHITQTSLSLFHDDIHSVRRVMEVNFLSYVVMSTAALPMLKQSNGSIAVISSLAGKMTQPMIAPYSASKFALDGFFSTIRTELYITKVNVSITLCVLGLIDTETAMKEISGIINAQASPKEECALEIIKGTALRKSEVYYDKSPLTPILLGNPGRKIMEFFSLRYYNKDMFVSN

Mus musculus [8] = experiment: Ex vivo inhibition of 11beta-HSD1 in C57Bl/6J mouse subcutaneous fat at 3 mg/kg, po after 16 hrs; format: functional
Outline: (§1)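 Mice given a single oral dose as a suspension in Tween 80/0.6% methylcellulose (0.5/99.5, v/v) at 10 mL/kg. At 2 h or 16 h post-dose, animals were killed by cervical dislocation and 50 mg liver and 200 mg subcutaneous fat were taken for 11β-HSD1 activity. Reactions were stopped with HCl 1 N/methanol (1/1). 3H-cortisone and 3H-cortisol were quantified by HPLC with flow scintillation detection.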

Mus musculus [9] = experiment: Ex vivo inhibition of 11beta-HSD1 in C57Bl/6J mouse liver at 3 mg/kg, po after 16 hrs; format: functional; outline: as §1
Mus musculus [10] = organism: Mus musculus; experiment: Toxicity in C57Bl/6J mouse assessed as HPA axis biomarker modification; format: organism-based; settings: in vivo
Mus musculus [11] = experiment: Hepatotoxicity in C57Bl/6J mouse assessed as alteration of liver function biomarkers at 1 to 10 mg/kg, po after 4 weeks; format: toxicity, organism-based; set-up: dose 1-10 mg/kg, route oral; settings: in vivo, 672 h
[12] = Plasma concentration in C57Bl/6J mouse at 3 mg/kg, po 22 hrs post last dose; format: ADME, organism-based; set-up: dose 3 mg/kg, route oral
Outline: (§2)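 C57Bl/6J mice, 20 weeks old, kept on a high-fat/high-fructose diet (diet-induced obese), were dosed orally once daily for 4 weeks at 1, 3 or 10 mg/kg/day in methylcellulose-Tween 80 vehicle. Lean and obese vehicle-treated controls were included, with n = 9–10 per group. Food intake and body weight were followed. Plasma drug levels were taken at study end, about 22 h after the last dose.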

Mus musculus [13] = experiment: Toxicity in C57Bl/6J mouse assessed as change in body weight at 1 to 10 mg/kg, po; format: organism-based; set-up: dose 1-10 mg/kg, route oral; settings: in vivo; outline: as §2
Mus musculus [14] = experiment: Antidiabetic activity in po dosed C57Bl/6J mouse assessed as reduction in plasma insulin level administered for 4 weeks; format: functional, organism-based
Mus musculus [15] = experiment: Antidiabetic activity in diet induced obese C57Bl/6J mouse assessed as liver triglyceride level at 10 mg/kg, po qd administered for 4 weeks (reference value: 210.5 +/- 15.4 mg/g); format: functional
Mus musculus [16] = experiment: Antidiabetic activity in diet induced obese C57Bl/6J mouse assessed as liver triglyceride level at 1 mg/kg, po qd administered for 4 weeks (reference value: 210.5 +/- 15.4 mg/g); format: functional
Mus musculus [17] = experiment: Antidiabetic activity in diet induced obese C57Bl/6J mouse assessed as plasma cholesterol level at 10 mg/kg, po qd administered for 4 weeks (reference value: 154.3 +/- 8.6 mg/dL); format: functional
Mus musculus [18] = experiment: Antidiabetic activity in diet induced obese C57Bl/6J mouse assessed as plasma triglyceride level at 10 mg/kg, po qd administered for 4 weeks (reference value: 36.2 +/- 2.1 […]); format: functional
Mus musculus [19] = experiment: Antidiabetic activity in diet induced obese C57Bl/6J mouse assessed as plasma leptin level at 10 mg/kg, po qd administered for 4 weeks (reference value: 22.5 +/- 2.4 ng/mL); format: functional
in vivo [20] = settings: rat, brain, po, 10 mg/kg
in vivo [21] = settings: rat, liver, po, 10 mg/kg

- bioavailability [3]: 25%
- AUC(0-inf) [5]: 580 ng·h/mL
- solubility [6]: > 2000 µg/mL
- pIC50 (Cytochrome P450 3A4): < 4.30
- pIC50 [7]: 8.22
- concentration at 22 h [12]: 3.8 nM
- Kp (in vivo [20]): 0.14
- Kp (in vivo [21]): 224
Compound: CC(C)(C)N1CCN(c2ccc(N3CCN(C(=O)N[C@H]4C5CC6CC4C[C@](C(N)=O)(C6)C5)c4ccccc43)nc2)CC1
- Activity (Mus musculus [1]): 2.3 ng/mL
- Activity (Mus musculus [2]): 2.8 ng/mL
- inhibition in vivo at 3 mg/kg (Mus musculus [4]): > 90%
- inhibition in vivo at 3 mg/kg (Mus musculus [8]): > 50%
- inhibition in vivo at 3 mg/kg (Mus musculus [9]): > 50%
- Activity (Mus musculus [10]): Non-toxic
- Activity (Mus musculus [11]): Non-toxic
- Activity (Mus musculus [13]): Non-toxic
- Activity (Mus musculus [14]): Dose-dependent effect
- Activity (Mus musculus [15]): 129.1 mg/g
- Activity (Mus musculus [16]): 167.4 mg/g
- Activity (Mus musculus [17]): 123.6 mg/dL
- Activity (Mus musculus [18]): 35 mg/mL
- Activity (Mus musculus [19]): 12.5 ng/mL
